Data from ChEMBL document CHEMBL3785055, “Arginine-linked neomycin B dimers: synthesis, rRNA binding, and resistance enzyme activity” (Medchemcomm, 2016).
Converted amounts (≈) assume the structure as drawn. The source made the active and inactive calls. The calls are words filed in the database; no cut-off is given here.

Experiments:
Staphylococcus aureus [1] = assay: Activity at Staphylococcus aureus AAC(6')-1e/APH(2'')-1a in presence of AcCoA by Ellmans method relative to NEO
Staphylococcus aureus [2] = assay: Activity at Staphylococcus aureus APH(2'')-1a at 100 uM in presence of […] by […] relative to NEO
[3] = system: Staphylococcus epidermidis; assay: Antibacterial activity against Staphylococcus epidermidis ATCC 12228 after 16 to 20 hrs by MTT assay; format: functional
Procedure, shortened: (§1)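 Strains grown in LB 24 h at 37 °C, 250 rpm; overnight culture diluted 1:1000, grown 4 h, diluted 1:1000 again and added to microplates. Incubation 16–20 h at 37 °C; growth read visually and with MTT (1 mg/mL).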

[4] = Activity at Eis (unknown origin) at 100 uM in presence of AcCoA by Ellmans method relative to NEO
Procedure, shortened: (§2)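 Acetylation followed by Ellman's method at 412 nm, 2 mM DTNB, 100 μM compound, 25 °C, triplicate, rates normalized to NEO. AcCoA 500 μM for Eis, 150 μM for AAC(3)-IV; enzyme 0.5 μM for Eis, 0.125 μM for AAC(3)-IV; 50 mM buffer.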

[5] = system: Mycobacterium tuberculosis; assay: Activity at Mycobacterium tuberculosis AAC(2')-1c at 100 uM in presence of AcCoA by Ellmans method relative to NEO
Procedure, shortened: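 N-acetylation by AAC(2')-Ic (0.125 μM enzyme) of 100 μM compound with 150 μM AcCoA and 2 mM DTNB in 100 mM buffer, 25 °C. Thiol release followed at 412 nm (ε = 14,150 M⁻¹cm⁻¹). Rates normalized to neomycin B, triplicate.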

Bacillus cereus = assay: Antibacterial activity against Bacillus cereus ATCC 11778 after 16 to 20 hrs by MTT assay; format: functional; procedure, shortened: as §1
[6] = Selectivity factor, ratio of IC50 for human rRNA A-site to IC50 for Escherichia coli rRNA A-site
Procedure, shortened: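 Ratio from F-NEO displacement titrations, 0.002–2.0 μM compound against 0.1 μM F-NEO:A-site complex (485/535 nm). Measured IC50 stands in for the unmeasurable competition constants in Kd(human)/Kd(E. coli) = 5.75 × K(E. coli)/K(human). Buffer 10 mM HEPES, 50 mM NaCl, 0.4 mM EDTA, pH 7.0.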

[7] = Displacement of F-NEO from human rRNA A-site by fluorescence assay
[8] = Displacement of F-NEO from Escherichia coli rRNA A-site by fluorescence assay
Escherichia coli = assay: Activity at Escherichia coli AAC(3)-4 at 100 uM in presence of AcCoA by Ellmans method relative to NEO; procedure, shortened: as §2
[9] = Activity at APH(3')-1a (unknown origin) at 100 uM in presence of […] by […] relative to NEO
Staphylococcus aureus [10] = assay: Antibacterial activity against Staphylococcus aureus ATCC 25923 after 16 to 20 hrs by MTT assay; format: functional; procedure, shortened: as §1

| Structure (SMILES) | Activity (Staphylococcus aureus [1]) | Activity (Staphylococcus aureus [2]) | MIC [3] [µM] | Activity [4] | Activity [5] | MIC (Bacillus cereus) [µM] | Ratio IC50 [6] | IC50 [7] [µM] | IC50 [8] [µM] | Activity (Escherichia coli) | Activity [9] | MIC (Staphylococcus aureus [10]) [µM] |
| --- | --- | --- | --- | --- | --- | --- | --- | --- | --- | --- | --- | --- |
| N=C(N)NCCC[C@H](NC(=O)CNC(=O)c1cc(-c2cn(C[C@H]3O[C@@H](O[C@@H]4[C@@H](O)[C@H](N)C[C@H](N)[C@H]4O[C@H]4O[C@H](CN)[C@@H](O)[C@H](O)[C@H]4N)[C@H](O)[C@@H]3O[C@H]3O[C@@H](CN)[C@@H](O)[C@H](O)[C@H]3N)nn2)cc(-c2cn(C[C@H]3O[C@@H](O[C@H]4[C@H](O)[C@@H](N)C[C@@H](N)[C@@H]4O[C@@H]4O[C@@H](CN)[C@H](O)[C@@H](O)[C@@H]4N)[C@H](O)[C@@H]3O[C@H]3O[C@@H](CN)[C@@H](O)[C@H](O)[C@H]3N)nn2)c1)C(N)=O (stereo in doubt) | inactive | inactive | > 50 | inactive | inactive | 1.6 (≈ 2.66 µg/mL) | 5.3 | 58 | 62 | Active | inactive | 50 (≈ 83.1 µg/mL) |
| N=C(N)NCCC[C@@H](NC(=O)c1cc(-c2cn(C[C@@H]3O[C@H](O[C@@H]4[C@@H](O)[C@H](N)C[C@H](N)[C@H]4O[C@@H]4O[C@@H](CN)[C@H](O)[C@@H](O)[C@@H]4N)[C@@H](O)[C@H]3O[C@H]3O[C@@H](CN)[C@@H](O)[C@H](O)[C@H]3N)nn2)cc(-c2cn(C[C@H]3O[C@@H](O[C@@H]4[C@@H](O)[C@H](N)C[C@H](N)[C@H]4O[C@@H]4O[C@@H](CN)[C@H](O)[C@@H](O)[C@@H]4N)[C@H](O)[C@@H]3O[C@H]3O[C@@H](CN)[C@@H](O)[C@H](O)[C@H]3N)nn2)c1)C(N)=O (stereo in doubt) | inactive | inactive | > 50 | inactive | inactive | 3 (≈ 4.81 µg/mL) | 7.4 | 71 | 55 | 30% | inactive | > 50 |
| N=C(N)NCCC[C@@H](NC(=O)CCCNC(=O)c1cc(-c2cn(C[C@@H]3O[C@H](O[C@@H]4[C@@H](O)[C@H](N)C[C@H](N)[C@H]4O[C@@H]4O[C@@H](CN)[C@H](O)[C@@H](O)[C@@H]4N)[C@@H](O)[C@H]3O[C@@H]3O[C@H](CN)[C@H](O)[C@@H](O)[C@@H]3N)nn2)cc(-c2cn(C[C@H]3O[C@@H](O[C@@H]4[C@@H](O)[C@H](N)C[C@H](N)[C@H]4O[C@@H]4O[C@@H](CN)[C@H](O)[C@@H](O)[C@@H]4N)[C@H](O)[C@@H]3O[C@@H]3O[C@H](CN)[C@H](O)[C@@H](O)[C@@H]3N)nn2)c1)C(N)=O (stereo in doubt) | inactive | inactive | > 50 | inactive | inactive | 1.6 (≈ 2.7 µg/mL) | 5.3 | 52 | 56 | Active | inactive | > 50 |
| N=C(N)NCCC[C@H](NC(=O)CCCCCNC(=O)c1cc(-c2cn(C[C@@H]3O[C@H](O[C@H]4[C@H](O)[C@@H](N)C[C@@H](N)[C@@H]4O[C@H]4O[C@H](CN)[C@@H](O)[C@H](O)[C@H]4N)[C@@H](O)[C@H]3O[C@H]3O[C@@H](CN)[C@@H](O)[C@H](O)[C@H]3N)nn2)cc(-c2cn(C[C@H]3O[C@@H](O[C@@H]4[C@@H](O)[C@H](N)C[C@H](N)[C@H]4O[C@@H]4O[C@@H](CN)[C@H](O)[C@@H](O)[C@@H]4N)[C@H](O)[C@@H]3O[C@@H]3O[C@H](CN)[C@H](O)[C@@H](O)[C@@H]3N)nn2)c1)C(N)=O (stereo in doubt) | inactive | inactive | > 50 | inactive | inactive | 1.6 (≈ 2.75 µg/mL) | 7.2 | 68 | 54 | Active | inactive | > 50 |
| N=C(N)NCCC[C@H](NC(=O)CCCCCCCCNC(=O)c1cc(-c2cn(C[C@@H]3O[C@H](O[C@H]4[C@H](O)[C@@H](N)C[C@@H](N)[C@@H]4O[C@H]4O[C@H](CN)[C@@H](O)[C@H](O)[C@H]4N)[C@@H](O)[C@H]3O[C@H]3O[C@@H](CN)[C@@H](O)[C@H](O)[C@H]3N)nn2)cc(-c2cn(C[C@H]3O[C@@H](O[C@@H]4[C@@H](O)[C@H](N)C[C@H](N)[C@H]4O[C@@H]4O[C@@H](CN)[C@H](O)[C@@H](O)[C@@H]4N)[C@H](O)[C@@H]3O[C@@H]3O[C@H](CN)[C@H](O)[C@@H](O)[C@@H]3N)nn2)c1)C(N)=O (stereo in doubt) | inactive | inactive | 50 (≈ 88 µg/mL) | inactive | inactive | 3 (≈ 5.28 µg/mL) | 5.9 | 62 | 60 | – | inactive | > 50 |
| N=C(N)NCCC[C@H](NC(=O)CCNC(=O)c1cc(-c2cn(C[C@@H]3O[C@H](O[C@H]4[C@H](O)[C@@H](N)C[C@@H](N)[C@@H]4O[C@H]4O[C@H](CN)[C@@H](O)[C@H](O)[C@H]4N)[C@@H](O)[C@H]3O[C@H]3O[C@@H](CN)[C@@H](O)[C@H](O)[C@H]3N)nn2)cc(-c2cn(C[C@H]3O[C@@H](O[C@@H]4[C@@H](O)[C@H](N)C[C@H](N)[C@H]4O[C@@H]4O[C@@H](CN)[C@H](O)[C@@H](O)[C@@H]4N)[C@H](O)[C@@H]3O[C@@H]3O[C@H](CN)[C@H](O)[C@@H](O)[C@@H]3N)nn2)c1)C(N)=O (stereo in doubt) | inactive | inactive | 50 (≈ 83.8 µg/mL) | inactive | inactive | 0.8 (≈ 1.34 µg/mL) | 4.7 | 58 | 70 | Active | inactive | 50 (≈ 83.8 µg/mL) |
| NCC1O[C@H](O[C@H]2[C@@H](O)[C@H](O[C@H]3[C@H](O)[C@@H](N)C[C@@H](N)[C@@H]3O[C@H]3O[C@H](CN)[C@@H](O)[C@H](O)[C@H]3N)O[C@@H]2CO)[C@H](N)[C@@H](O)[C@@H]1O (some centres undefined) | – | – | 0.2 (≈ 0.123 µg/mL) | – | – | ≤ 0.1 | 5 | 76 | 87 | – | – | 0.2 (≈ 0.123 µg/mL) |
| N=C(N)NCCC[C@H](NC(=O)CCCCCCNC(=O)c1cc(-c2cn(C[C@@H]3O[C@H](O[C@H]4[C@H](O)[C@@H](N)C[C@@H](N)[C@@H]4O[C@H]4O[C@H](CN)[C@@H](O)[C@H](O)[C@H]4N)[C@@H](O)[C@H]3O[C@H]3O[C@@H](CN)[C@@H](O)[C@H](O)[C@H]3N)nn2)cc(-c2cn(C[C@H]3O[C@@H](O[C@@H]4[C@@H](O)[C@H](N)C[C@H](N)[C@H]4O[C@@H]4O[C@@H](CN)[C@H](O)[C@@H](O)[C@@H]4N)[C@H](O)[C@@H]3O[C@@H]3O[C@H](CN)[C@H](O)[C@@H](O)[C@@H]3N)nn2)c1)C(N)=O (stereo in doubt) | inactive | inactive | > 50 | inactive | inactive | 3 (≈ 5.2 µg/mL) | 7.3 | 56 | 44 | – | inactive | > 50 |
| N=C(N)NCCC[C@H](NC(=O)CCCCCCCNC(=O)c1cc(-c2cn(C[C@@H]3O[C@H](O[C@H]4[C@H](O)[C@@H](N)C[C@@H](N)[C@@H]4O[C@H]4O[C@H](CN)[C@@H](O)[C@H](O)[C@H]4N)[C@@H](O)[C@H]3O[C@H]3O[C@@H](CN)[C@@H](O)[C@H](O)[C@H]3N)nn2)cc(-c2cn(C[C@H]3O[C@@H](O[C@@H]4[C@@H](O)[C@H](N)C[C@H](N)[C@H]4O[C@@H]4O[C@@H](CN)[C@H](O)[C@@H](O)[C@@H]4N)[C@H](O)[C@@H]3O[C@@H]3O[C@H](CN)[C@H](O)[C@@H](O)[C@@H]3N)nn2)c1)C(N)=O (stereo in doubt) | inactive | inactive | 25 (≈ 43.6 µg/mL) | inactive | inactive | 3 (≈ 5.24 µg/mL) | 5.2 | 43 | 48 | – | inactive | > 50 |
